We go through 51 molecules from ChEMBL document CHEMBL1133507, “Novel bronchodilators: synthesis, transamination reactions, and pharmacology of a series of pyrazino[2,3-c][1,2,6]thiadiazine 2, 2-dioxides” (2000).

≈ marks a conversion by molar mass, not a printed value. Calls of active or inactive are those of the source. The calls are words filed in the database; no cut-off is given here.

What all share (assay type): functional
Assay [1] is filed under the species Cavia porcellus. Put plainly: Tracheal relaxing activity expressed as minimum inhibitory concentration required to obtain a inhibitory response by more than 50%. The essentials:
(§1)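 Tracheal relaxation was tested over several concentrations, each in duplicate. The value is the lowest concentration (µg/mL) giving more than 50% inhibition of the response.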

The species entered for assay [2] is Cavia porcellus. The assay can be described thus: Bronchodilatory activity in vitro by tracheal tone inhibition at 30 ug/mL in guinea pig tracheal muscle. As to conditions: Muscle tissue. In outline: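 In vitro tracheal relaxation. Percent inhibition was recorded with 30 µg/mL test compound, each concentration assayed in duplicate. Inhibition above 50% was taken as pharmacologically significant.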

For assay [3], the species on record is Cavia porcellus. The assay can be described thus: Tracheal relaxing activity expressed as minimum inhibitory concentration required to obtain a inhibitory response by more than 50%; NA denotes no activity at 30 ug/mL. In outline: as §1

As a reminder, the MIC is the least concentration at which growth counts as inhibited. The inhibition is the change of the read-out against control, counted positive when it falls. For the molecule `CCN1c2ncc(C(C)C)nc2C(N)=NS1(=O)=O`, in the assay filed under Cavia porcellus [1], 30 µg/mL (≈ 111 µM) was the least that counted as inhibitory (MIC). The same molecule had an inhibition at 30 µg/mL in the assay listed under Cavia porcellus [2] of 57%.
For `Cn1c(=O)c2nc[nH]c2n(C)c1=O.O` [THEOPHYLLINE], in the assay listed under Cavia porcellus [1], inhibition of growth (MIC) required 30 µg/mL. This molecule also displayed an inhibition at 30 µg/mL in the assay listed under Cavia porcellus [2] of 60%.
The corresponding values for `Cc1nc2c(nc1C)N(CCO)S(=O)(=O)N=C2N` are 30 µg/mL (≈ 111 µM) and 59%.
`CCN1c2nccnc2C(N)=NS1(=O)=O` returned an inhibition at 30 µg/mL in the assay filed under Cavia porcellus [2] of 13%. In addition, the MIC result in the assay filed under Cavia porcellus [3] is “inactive”.
On the same counts, the results for `CCc1nc2c(nc1C)C(NCCN(C)C)=NS(=O)(=O)N2CC` are 34% and “inactive”.
In the assay listed under Cavia porcellus [1], `CCN1c2nc3c(nc2C(N)=NS1(=O)=O)CCCC3` returned a minimum inhibitory concentration (MIC) of 10 µg/mL (≈ 35.5 µM). Besides, testing at 30 µg/mL in the assay filed under Cavia porcellus [2] gave an inhibition of 82%.
For `Cc1nc2c(nc1C)N(CC(=O)O)S(=O)(=O)N=C2N`, the inhibition at 30 µg/mL in the assay listed under Cavia porcellus [2] was 13%. Moreover, the MIC entry in the assay listed under Cavia porcellus [3] is “inactive”.
`CCNC1=NS(=O)(=O)N(CC)c2ncc(C)nc21` gave an MIC in the assay filed under Cavia porcellus [1] of 30 µg/mL (≈ 111 µM). This molecule yielded an inhibition at 30 µg/mL in the assay listed under Cavia porcellus [2] of 63%.
In the assay filed under Cavia porcellus [2], `CCN1c2nc(C(C)C)c(C(C)C)nc2C(N)=NS1(=O)=O` had an inhibition at 30 µg/mL of 0%. Also, in the assay filed under Cavia porcellus [3], the MIC entry is “inactive”.
In turn, `CCN1c2nc(C)cnc2C(N)=NS1(=O)=O` showed an inhibition at 30 µg/mL in the assay filed under Cavia porcellus [2] of 42%. For the same molecule, the MIC result in the assay filed under Cavia porcellus [3] was “inactive”.
For the molecule `CN1c2nc(-c3ccccc3)cnc2C(NCCN)=NS1(=O)=O`, in the assay listed under Cavia porcellus [2], 30 µg/mL produced 6% inhibition. Further, the MIC entry in the assay listed under Cavia porcellus [3] was “inactive”.
In the assay listed under Cavia porcellus [1], `CCCN1c2nc(C)c(C)nc2C(N)=NS1(=O)=O` had a minimal inhibitory concentration (MIC) of 30 µg/mL (≈ 111 µM). For the same molecule, in the assay listed under Cavia porcellus [2], the inhibition at 30 µg/mL was 58%.
On the same counts, the results for `CCc1nc2c(nc1C)C(NC)=NS(=O)(=O)N2CC` are 30 µg/mL (≈ 106 µM) and 75%.
The corresponding values for `CN1c2nc3c(nc2C(N)=NS1(=O)=O)CCCCC3` are 10 µg/mL (≈ 35.5 µM) and 88%.
The corresponding values for `CCc1cnc2c(n1)C(N)=NS(=O)(=O)N2CC` are 10 µg/mL (≈ 39.2 µM) and 72%.
In the assay listed under Cavia porcellus [1], `Cc1nc2c(nc1C)N(C)S(=O)(=O)N=C2N` came in with a minimum inhibitory concentration (MIC) of 3 µg/mL (≈ 12.4 µM). Besides, in the assay filed under Cavia porcellus [2], testing at 30 µg/mL gave an inhibition of 92%.
For the molecule `CCCc1nc2c(nc1C)C(N)=NS(=O)(=O)N2CC`, testing at 30 µg/mL in the assay filed under Cavia porcellus [2] gave an inhibition of 34%. Also, the MIC entry in the assay filed under Cavia porcellus [3] is “inactive”.
Molecule `CCN1c2nc(C)c(Br)nc2C(N)=NS1(=O)=O` gave a minimal inhibitory concentration (MIC) in the assay listed under Cavia porcellus [1] of 10 µg/mL (≈ 31.2 µM). Besides, in the assay listed under Cavia porcellus [2], 30 µg/mL produced 88% inhibition.
The molecule `Cc1nc2c(nc1-c1ccccc1)C(N1CCCC1)=NS(=O)(=O)N2C` came in with an inhibition at 30 µg/mL in the assay filed under Cavia porcellus [2] of 10%. In the assay filed under Cavia porcellus [3], the MIC entry was “inactive”.
Turning to `CN1c2ncc(-c3ccccc3)nc2C(N)=NS1(=O)=O`, inhibition of growth in the assay filed under Cavia porcellus [1] (MIC) required 30 µg/mL (≈ 104 µM). In the assay filed under Cavia porcellus [2], this molecule registered an inhibition at 30 µg/mL of 56%.
In the assay filed under Cavia porcellus [2], `CCc1nc2c(nc1C)C(NCCO)=NS(=O)(=O)N2CC` displayed an inhibition at 30 µg/mL of 41%. For the same molecule, the MIC result in the assay filed under Cavia porcellus [3] was “inactive”.
For the molecule `CCN1c2nc(-c3ccccc3)c(C)nc2C(N)=NS1(=O)=O`, the MIC in the assay filed under Cavia porcellus [1] was found to be 3 µg/mL (≈ 9.45 µM). Moreover, testing at 30 µg/mL in the assay listed under Cavia porcellus [2] gave an inhibition of 100%.
The corresponding values for `CCOC(=O)CN1c2nc(-c3ccccc3)cnc2C(N)=NS1(=O)=O` are 10 µg/mL (≈ 27.7 µM) and 72%.
Consider `CCN1c2nc(C)c(-c3ccccc3)nc2C(N)=NS1(=O)=O`, for which the MIC in the assay listed under Cavia porcellus [1] came out at 30 µg/mL (≈ 94.5 µM). In the assay listed under Cavia porcellus [2], this molecule came in with an inhibition at 30 µg/mL of 93%.
On the same counts, the results for `CCN1c2ncc(C(C)(C)C)nc2C(N)=NS1(=O)=O` are 30 µg/mL (≈ 106 µM) and 86%.
The corresponding values for `CCN1c2nc(C(C)C)c(C)nc2C(N)=NS1(=O)=O` are 30 µg/mL (≈ 106 µM) and 55%.
As for `CCOC(=O)CN1c2ncc(C)nc2C(N)=NS1(=O)=O`, in the assay listed under Cavia porcellus [2], testing at 30 µg/mL gave an inhibition of 20%. For the same molecule, the MIC result in the assay filed under Cavia porcellus [3] is “inactive”.
For `CCN1c2ncc(C)nc2C(N)=NS1(=O)=O`, the MIC in the assay listed under Cavia porcellus [1] was found to be 30 µg/mL (≈ 124 µM). In the assay filed under Cavia porcellus [2], 30 µg/mL produced 67% inhibition.
Molecule `CCN1c2nc(-c3ccccc3)cnc2C(NCc2ccccc2)=NS1(=O)=O` returned an inhibition at 30 µg/mL in the assay filed under Cavia porcellus [2] of 20%. Further, the MIC entry in the assay listed under Cavia porcellus [3] was “inactive”.
For the molecule `CCc1nc2c(nc1C)C(NN)=NS(=O)(=O)N2CC`, in the assay listed under Cavia porcellus [1], the minimum inhibitory concentration (MIC) stood at 30 µg/mL (≈ 106 µM). In the assay listed under Cavia porcellus [2], this molecule showed an inhibition at 30 µg/mL of 72%.
Regarding `CCN1c2ncc(C)nc2C(NCc2ccccc2)=NS1(=O)=O`, in the assay listed under Cavia porcellus [2], the inhibition at 30 µg/mL worked out at 27%. Moreover, in the assay filed under Cavia porcellus [3], the MIC entry is “inactive”.
In the assay filed under Cavia porcellus [1], `CN1c2nc(-c3ccccc3)c(Cl)nc2C(N)=NS1(=O)=O` registered a minimum inhibitory concentration (MIC) of 30 µg/mL (≈ 92.7 µM). In the assay filed under Cavia porcellus [2], this molecule showed an inhibition at 30 µg/mL of 86%.
The corresponding values for `CCN1c2nc(-c3ccccc3)cnc2C(N)=NS1(=O)=O` are 3 µg/mL (≈ 9.89 µM) and 95%.
On the same counts, the results for `CCN1c2nc(-c3ccccc3)c(Br)nc2C(N)=NS1(=O)=O` are 30 µg/mL (≈ 78.5 µM) and 63%.
In the assay filed under Cavia porcellus [2], `CCN1c2nc(C)c(C)nc2C(N)=NS1(=O)=O` came in with an inhibition at 30 µg/mL of 33%.
`CN1c2nccnc2C(N)=NS1(=O)=O` registered an inhibition at 30 µg/mL in the assay filed under Cavia porcellus [2] of 22%. In addition, in the assay listed under Cavia porcellus [3], the MIC result was “inactive”.
In the assay listed under Cavia porcellus [1], `CN1c2nc(-c3ccccc3)cnc2C(NN)=NS1(=O)=O` returned a minimal inhibitory concentration (MIC) of 10 µg/mL (≈ 32.9 µM). This molecule gave an inhibition at 30 µg/mL in the assay filed under Cavia porcellus [2] of 81%.
`CCN1c2nc(-c3ccccc3)c(-c3ccccc3)nc2C(N)=NS1(=O)=O`: 30 µg/mL produced 24% inhibition in the assay filed under Cavia porcellus [2]. Moreover, the MIC entry in the assay listed under Cavia porcellus [3] is “inactive”.
Take `CCc1cnc2c(n1)N(CC)S(=O)(=O)N=C2N`: the minimum inhibitory concentration (MIC) in the assay listed under Cavia porcellus [1] was 30 µg/mL (≈ 118 µM). In the assay listed under Cavia porcellus [2], this molecule came in with an inhibition at 30 µg/mL of 80%.
`Cc1cnc2c(n1)C(N)=NS(=O)(=O)N2C` registered an inhibition at 30 µg/mL in the assay listed under Cavia porcellus [2] of 45%. Also, the MIC entry in the assay filed under Cavia porcellus [3] is “inactive”.
In the case of `CCCN1c2nc(CC)c(C)nc2C(N)=NS1(=O)=O`, the MIC in the assay filed under Cavia porcellus [1] turned out to be 30 µg/mL (≈ 106 µM). In the assay filed under Cavia porcellus [2], this molecule returned an inhibition at 30 µg/mL of 51%.
The corresponding values for `CCc1nc2c(nc1C)C(N)=NS(=O)(=O)N2C` are 3 µg/mL (≈ 11.8 µM) and 95%.
In the assay listed under Cavia porcellus [1], `CCc1nc2c(nc1C)N(CC)S(=O)(=O)N=C2N` displayed an MIC of 10 µg/mL (≈ 37.1 µM). For the same molecule, the inhibition at 30 µg/mL in the assay filed under Cavia porcellus [2] came out at 95%.
On the same counts, the results for `CCCc1cnc2c(n1)C(N)=NS(=O)(=O)N2CC` are 10 µg/mL (≈ 37.1 µM) and 90%.
For `CCc1nc2c(nc1CC)N(CC)S(=O)(=O)N=C2N`, at 30 µg/mL the inhibition in the assay listed under Cavia porcellus [2] was 0%. For the same molecule, the MIC entry in the assay filed under Cavia porcellus [3] is “inactive”.
In turn, `CCNC1=NS(=O)(=O)N(CC)c2ncc(-c3ccccc3)nc21` came in with a minimal inhibitory concentration (MIC) in the assay filed under Cavia porcellus [1] of 10 µg/mL (≈ 30.2 µM). Moreover, at 30 µg/mL the inhibition in the assay listed under Cavia porcellus [2] was 74%.
`Cc1nc2c(nc1C)N(C)S(=O)(=O)N=C2NCc1ccccn1`: the inhibition at 30 µg/mL in the assay listed under Cavia porcellus [2] is 31%. Besides, the MIC result in the assay listed under Cavia porcellus [3] is “inactive”.
Regarding `CCOC(=O)CN1c2nc(C)c(C)nc2C(N)=NS1(=O)=O`, the inhibition at 30 µg/mL in the assay filed under Cavia porcellus [2] was 15%. The MIC result in the assay filed under Cavia porcellus [3] is “inactive”.
The corresponding values for `CCN1c2ncc(-c3ccccc3)nc2C(N)=NS1(=O)=O` are 20% and “inactive”.
The corresponding values for `CCc1nc2c(nc1C)C(N)=NS(=O)(=O)N2CC` are 0% and “inactive”.
In the case of `CCCCc1nc2c(nc1C)C(N)=NS(=O)(=O)N2C`, the minimum inhibitory concentration (MIC) in the assay filed under Cavia porcellus [1] is 10 µg/mL (≈ 35.3 µM). Also, at 30 µg/mL the inhibition in the assay listed under Cavia porcellus [2] was 64%.
